# Laboratory results: ChEMBL document CHEMBL5058577, “EUbOPEN Chemogenomics Library 2 (Multiplex)” (2022)
# Test system: U2OS
# Test: Multiplex assay against U2OS
# Type: toxicity, cell-based
# Conditions: human
# Method in brief: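 With compound added, live cells were imaged on a CQ1 microscope at 37°C and 5% CO2; staining with Hoechst33342, BioTracker Green Microtubule Cytoskeleton Dye, MitoTracker Red and Annexin V Alexa Fluor 680 had been done at seeding. The CellPathfinder machine-learning gating scheme split cells into Hoechst high-intensity objects or normal cells, normal cells into healthy, pyknosed or fragmented nuclei, and pyknosed cells into mitotic or apoptotic. The tubulin, mitochondrial-mass and membrane-permeability phenotypes are per cents of healthy-nucleus cells.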
# [1] = 12 h, 1 µM, compound concentration 1 uM, replicate 1
# [2] = 12 h, 1 µM, compound concentration 1 uM, replicate 2
# [3] = 12 h, 10 µM, compound concentration 10 uM, replicate 1
# [4] = 12 h, 10 µM, compound concentration 10 uM, replicate 2
# [5] = 24 h, 1 µM, compound concentration 1 uM, replicate 1
# [6] = 24 h, 1 µM, compound concentration 1 uM, replicate 2
# [7] = 24 h, 10 µM, compound concentration 10 uM, replicate 1
# [8] = 24 h, 10 µM, compound concentration 10 uM, replicate 2
# [9] = 48 h, 1 µM, compound concentration 1 uM, replicate 1
# [10] = 48 h, 1 µM, compound concentration 1 uM, replicate 2
# [11] = 48 h, 10 µM, compound concentration 10 uM, replicate 1
# [12] = 48 h, 10 µM, compound concentration 10 uM, replicate 2
smiles,measurement,setting,value
CCCC(CCC)C(=O)O [VALPROIC ACID],Population Apoptotic (%),[1],72%
same,Population Fragmented Nuclei (%),[1],28%
same,Population Healthy Nuclei (%),[1],63%
same,Population Hoechst High Intensity Objects (%),[1],6%
same,Population Membrane Permeable-Phenotype (%),[1],9%
same,Population Mitochondria Different-Phenotype (%),[1],7%
same,Population Mitotic Cells (%),[1],27%
same,Population Normal (%),[1],93%
same,Population Pyknosed Nuclei (%),[1],8%
same,Population Tubulin-Different-Phenotype (%),[1],8%
same,Population Apoptotic (%),[2],66%
same,Population Fragmented Nuclei (%),[2],14%
same,Population Healthy Nuclei (%),[2],77%
same,Population Hoechst High Intensity Objects (%),[2],2%
same,Population Membrane Permeable-Phenotype (%),[2],8%
same,Population Mitochondria Different-Phenotype (%),[2],3%
same,Population Mitotic Cells (%),[2],33%
same,Population Normal (%),[2],97%
same,Population Tubulin-Different-Phenotype (%),[2],6%
same,Population Apoptotic (%),[3],77%
same,Population Fragmented Nuclei (%),[3],30%
same,Population Healthy Nuclei (%),[3],66%
same,Population Hoechst High Intensity Objects (%),[3],4%
same,Population Membrane Permeable-Phenotype (%),[3],6%
same,Population Mitochondria Different-Phenotype (%),[3],3%
same,Population Mitotic Cells (%),[3],22%
same,Population Normal (%),[3],95%
same,Population Pyknosed Nuclei (%),[3],3%
same,Population Tubulin-Different-Phenotype (%),[3],4%
same,Population Apoptotic (%),[4],85%
same,Population Fragmented Nuclei (%),[4],21%
same,Population Healthy Nuclei (%),[4],70%
same,Population Hoechst High Intensity Objects (%),[4],0%
same,Population Membrane Permeable-Phenotype (%),[4],4%
same,Population Mitochondria Different-Phenotype (%),[4],4%
same,Population Mitotic Cells (%),[4],14%
same,Population Normal (%),[4],100%
same,Population Pyknosed Nuclei (%),[4],7%
same,Population Apoptotic (%),[5],84%
same,Population Fragmented Nuclei (%),[5],24%
same,Population Healthy Nuclei (%),[5],66%
same,Population Hoechst High Intensity Objects (%),[5],6%
same,Population Membrane Permeable-Phenotype (%),[5],9%
same,Population Mitochondria Different-Phenotype (%),[5],6%
same,Population Mitotic Cells (%),[5],16%
same,Population Normal (%),[5],93%
same,Population Pyknosed Nuclei (%),[5],8%
same,Population Tubulin-Different-Phenotype (%),[5],9%
same,Population Apoptotic (%),[6],100%
same,Population Fragmented Nuclei (%),[6],17%
same,Population Healthy Nuclei (%),[6],74%
same,Population Hoechst High Intensity Objects (%),[6],3%
same,Population Mitochondria Different-Phenotype (%),[6],2%
same,Population Mitotic Cells (%),[6],0%
same,Population Normal (%),[6],96%
same,Population Tubulin-Different-Phenotype (%),[6],7%
same,Population Apoptotic (%),[7],83%
same,Population Fragmented Nuclei (%),[7],25%
same,Population Healthy Nuclei (%),[7],71%
same,Population Hoechst High Intensity Objects (%),[7],2%
same,Population Membrane Permeable-Phenotype (%),[7],4%
same,Population Mitochondria Different-Phenotype (%),[7],3%
same,Population Mitotic Cells (%),[7],16%
same,Population Normal (%),[7],97%
same,Population Pyknosed Nuclei (%),[7],3%
same,Population Tubulin-Different-Phenotype (%),[7],3%
same,Population Apoptotic (%),[8],100%
same,Population Fragmented Nuclei (%),[8],17%
same,Population Healthy Nuclei (%),[8],78%
same,Population Hoechst High Intensity Objects (%),[8],0%
same,Population Membrane Permeable-Phenotype (%),[8],8%
same,Population Mitochondria Different-Phenotype (%),[8],4%
same,Population Mitotic Cells (%),[8],0%
same,Population Normal (%),[8],100%
same,Population Pyknosed Nuclei (%),[8],4%
same,Population Tubulin-Different-Phenotype (%),[8],5%
same,Population Apoptotic (%),[9],76%
same,Population Fragmented Nuclei (%),[9],20%
same,Population Healthy Nuclei (%),[9],69%
same,Population Hoechst High Intensity Objects (%),[9],3%
same,Population Membrane Permeable-Phenotype (%),[9],7%
same,Population Mitochondria Different-Phenotype (%),[9],5%
same,Population Mitotic Cells (%),[9],23%
same,Population Normal (%),[9],96%
same,Population Pyknosed Nuclei (%),[9],9%
same,Population Tubulin-Different-Phenotype (%),[9],5%
same,Population Apoptotic (%),[10],91%
same,Population Fragmented Nuclei (%),[10],16%
same,Population Healthy Nuclei (%),[10],72%
same,Population Membrane Permeable-Phenotype (%),[10],8%
same,Population Mitotic Cells (%),[10],8%
same,Population Pyknosed Nuclei (%),[10],11%
same,Population Tubulin-Different-Phenotype (%),[10],6%
same,Population Apoptotic (%),[11],91%
same,Population Fragmented Nuclei (%),[11],20%
same,Population Healthy Nuclei (%),[11],71%
same,Population Hoechst High Intensity Objects (%),[11],2%
same,Population Membrane Permeable-Phenotype (%),[11],3%
same,Population Mitochondria Different-Phenotype (%),[11],2%
same,Population Mitotic Cells (%),[11],8%
same,Population Normal (%),[11],97%
same,Population Pyknosed Nuclei (%),[11],7%
same,Population Tubulin-Different-Phenotype (%),[11],1%
same,Population Apoptotic (%),[12],93%
same,Population Hoechst High Intensity Objects (%),[12],1%
same,Population Membrane Permeable-Phenotype (%),[12],9%
same,Population Mitotic Cells (%),[12],6%
same,Population Normal (%),[12],98%
same,Population Tubulin-Different-Phenotype (%),[12],4%
